Compound activity deposited in PubChem BioAssay by several laboratories.
Shown are actives, neighbours in structure and some others; about 2.6% of the full set was active somewhere.
Calb FLC: affects C. albicans growth with fluconazole; C. albicans CaCi-2 (fluconazole-resistant clinical isolate) + fluconazole, Alamar Blue growth, 48 h; growth inhibition, % (no concentration beside the values); 0.57% of 300,000 active; AID 1979;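 active means growth inhibition above about 58% in most replicates, limit read from the data, passing the limit was not always enough; inconclusive means exactly half the replicates above a set limit; inactive means most replicates below a set limit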;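 further: all wells also contain fluconazole at 8 µg/ml as a sub-toxic cotreatment; 0% = median of DMSO wells and 100% = median of geldanamycin control wells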
IMP-1 inhibitor: inhibitors of Pseudomonas aeruginosa IMP-1 metallo-beta-lactamase; 0.45% of 290,000 active; purified IMP-1, nitrocefin hydrolysis, epi-absorbance fluorescence; inhibition, % at 5.6 µM; AID 1556;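 active means inhibition above the mean plus 3 SD of all compounds in the same screening run, cut at about 4.5% in these data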;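 further: 0% = IMP-1 with DMSO and 100% = DMSO wells lacking enzyme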
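Material – recombinant IMP-1 enzyme, purified · Amount – IMP-1 0.2 nM before substrate addition · Medium – HEPES buffer pH 7.1 with ZnSO4 and Brij 35 · Timing – 25 °C, 15 min preincubation, 25 min reaction · Measured by – plate fluorescence quenching by hydrolysis product, ex 480/em 530 nm · Read-out – percent enzyme inhibition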
ASAP1 inh: ASAP1 ArfGAP inhibition. AID 624377. inhibition, % at 16.5 µM. 0.19% of 360,000 active. ASAP1-stimulated ARF1 GTP hydrolysis, GDP FP detection; in the data active means inhibition above about 25%;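 further: 0% = vehicle with enzyme and substrate and 100% = no enzyme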
Target sequence (Q9ULH1 325-724 limits assumed): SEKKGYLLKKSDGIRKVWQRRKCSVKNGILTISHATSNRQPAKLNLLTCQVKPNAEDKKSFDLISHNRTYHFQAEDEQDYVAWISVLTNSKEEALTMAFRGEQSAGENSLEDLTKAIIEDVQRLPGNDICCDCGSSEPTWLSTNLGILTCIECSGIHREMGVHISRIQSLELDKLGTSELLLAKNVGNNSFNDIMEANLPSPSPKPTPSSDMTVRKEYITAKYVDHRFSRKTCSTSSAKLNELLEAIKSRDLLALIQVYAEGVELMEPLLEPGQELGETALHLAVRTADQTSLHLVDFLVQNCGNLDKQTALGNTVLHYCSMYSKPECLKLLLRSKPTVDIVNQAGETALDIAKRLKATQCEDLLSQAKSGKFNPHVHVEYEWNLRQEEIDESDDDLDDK
ARFGAP1 inhibitor: inhibits rat ARF GTPase activating protein 1; Arfgap1-stimulated ARF1 GTP hydrolysis, GDP FP detection; Q62848; inhibition, % at 16.5 µM; 0.26% of 360,000 active;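 active means inhibition above a per-plate limit, mean inhibition of low control wells plus 3 SD, cut at about 25% in these data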;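 further: 0% = DMSO wells with enzyme and 100% = wells lacking Arfgap1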
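Material – truncated rat Arfgap1 GAP domain · Buffer or medium – HEPES-based buffer, pH 7.5 · Reagent – human ARF1(Δ1-17)-GTP substrate · Dosing – 16.5 µM single point, 1.26% DMSO · Schedule – GTP hydrolysis reaction 2 h at 25 °C · Technique – GDP detection by fluorescence polarization · Benchmarks – No-Arfgap1 wells (100%) versus DMSO full-reaction wells (0%) · Repeats – single replicate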
VIM-2 inhibitor: inhibitors of Pseudomonas aeruginosa VIM-2 metallo-beta-lactamase | purified VIM-2, nitrocefin hydrolysis, epi-absorbance fluorescence | inhibition, % at 5.6 µM | 0.89% of 290,000 active;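 active means inhibition above the mean of all tested compounds plus 3 SD, cutoff set per screening run, cut at about 7.5% in these data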;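 further: red hydrolysis product quenches plate fluorescence so inhibitors raise well fluorescence; 0% = enzyme with DMSO and 100% = DMSO without enzyme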
PHOSPHO1 block: blocks human PHOSPHO1 phosphatase activity. Q8TCT1. recombinant PHOSPHO1, absorbance phosphatase assay. inhibition, % at 13.3 µM. 1.1% of 290,000 active. AID 1565; in the data active means inhibition above about 60%
Target sequence (Q8TCT1 whole entry, looked up): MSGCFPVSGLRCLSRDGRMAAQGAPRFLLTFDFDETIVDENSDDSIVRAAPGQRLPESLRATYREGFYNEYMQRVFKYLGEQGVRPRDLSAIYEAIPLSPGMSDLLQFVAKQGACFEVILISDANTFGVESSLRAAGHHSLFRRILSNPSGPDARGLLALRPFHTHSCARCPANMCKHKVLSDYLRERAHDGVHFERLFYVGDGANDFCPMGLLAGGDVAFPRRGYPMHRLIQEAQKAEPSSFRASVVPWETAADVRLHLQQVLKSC
The depositor's hits bear a star; ? = inconclusive; · = no result shown.

SMILES	Calb FLC	IMP-1 inhibitor	ASAP1 inh	ARFGAP1 inhibitor	VIM-2 inhibitor	PHOSPHO1 block
C=CCCC(=O)Nc1nc(C)c(-c2csc(Nc3ccccc3OC)n2)s1	-6	-3	9	9	-2	77*
COc1cc(CNc2ccc(N3CCCC3)cc2)cc(Cl)c1OC	87*	-1	-50	-26	1	50
Cc1ccc(C2/C(=C(/O)c3ccccc3)C(=O)C(=O)N2CCN2CCOCC2)o1 (configuration not stated)	4	2	-7	5	-1	76*
CCCSc1nc2sc3c(c2c(=O)[nH]1)CCN(Cc1ccccc1)C3	14	1	·	·	-3	8
COC(=O)c1cc2c(c3c4cc(C)ccc4n(S(=O)(=O)c4cccc(C)c4)c13)C(=O)N(C)C2	·	·	-2	9	·	·
Cn1c(=O)c(N)c2c3c(c(Br)ccc31)C(=O)c1ccccc1-2	1	0	-1	-6	8.4*	27
CN(C)CCN=Cc1c(O)n(Cc2ccccc2)c(=O)c2ccccc12	-14	-3	-3	3	-1	32
O=C(Cc1ccccc1)Nc1nonc1NC(=O)c1ccccc1	81*	-4	10	12	0	17
COc1ccc(Br)cc1C1CC(=O)N2CN(C)CSC2=C1C#N (configuration not stated)	4	-1	1	-1	0	48
Cc1ccc2oc(=O)c3cnn(CC(=O)N(CCN(C)C)Cc4ccco4)c3c2c1	-1	-2	-19	9	-1	-9
COc1cc(C2C(C#N)=C(N)Oc3c2ccc2ccccc32)ccc1OCC(=O)Nc1ccccc1C (configuration not stated)	12	0	9	17	-1	22
O=C(NNC(=O)c1ccc2ccccc2c1O)c1ccccc1Cl	86*	-1	-5	-11	0	36
Cc1cccn2c(=O)c3cc(C(=O)NC4CCCCC4)n(C)c3nc12	1	-2	-4	1	4	45
CCCCCCCCCn1c2c(c(=N)c3c1CCC3)CCCC2	105*	-3	·	·	-2	16
CCC(C)C(=O)Nc1nc(C)c(-c2csc(Nc3ccccc3OC)n2)s1 (configuration not stated)	5	-2	8	11	-2	74*
O=C(CSc1nnc(-c2ccc(Br)cc2)o1)Nc1cccc(C(=O)O)c1	2	-2	-6	5	-3	-31
COc1ccc(-c2n[nH]c(=S)n2CC(C)C)cc1	5	4	-10	-4	1	97*
ON=C1c2cc(OCCN3CCCCC3)ccc2-c2ccc(OCCN3CCCCC3)cc21	27	5.6*	·	·	6	34
CC(Nc1nc(-c2ccc(F)cc2)cs1)c1nc2cc(Cl)c(Cl)cc2n1CCCO (configuration not stated)	2	·	12	9	·	·
CC(C)NC(=O)C1(C)CN(S(C)(=O)=O)CC(=O)N1CC(F)(F)F (configuration not stated)	·	·	-14	6	·	·
CC1(C)CC(=O)C(Sc2nnc(-c3ccc(O)cc3)n2CC2CCCO2)C(=O)C1 (configuration not stated)	-8	-1	5	-11	0	85*
Brc1ccccc1C1=Nn2c(nnc2-c2ccccc2)SC1	-2	-5	3	-2	-1	83*
CN1CCN(C(=O)c2c(NC(=O)c3ccco3)sc3c2CCC(C(C)(C)C)C3)CC1 (configuration not stated)	4	-1	-7	3	-1	7
O=C(NCc1ccccc1)[C@@H]1CCCN1C(=O)[C@H]1CCCN1C(=O)c1ccccc1C(F)(F)F	·	·	-2	-5	·	·
CCCCCc1ccc(OCCC[n+]2ccccc2)c(CCCCC)c1	67	1	-5	-17	0	24
SMILES	Calb FLC	IMP-1 inhibitor	ASAP1 inh	ARFGAP1 inhibitor	VIM-2 inhibitor	PHOSPHO1 block
Clc1ccc(C2Nc3cccc4cccc(c34)N2)cc1Cl	4	6.1*	15	11	3	-1
CN1C[C@@H]2C(c3ccccc3)C3(c4ccccc4)CC2(C3)[C@H]1c1ccccc1 (some centres not stated)	110*	·	3	10	·	40
COC(=O)C1=C(C)N(C)C(=NCc2cccc(C(F)(F)F)c2)NC1c1ccc(Cl)cc1 (configuration not stated)	·	·	5	0	·	·
CC(=O)NC1CCCN(O)C(=O)/C=C(\C)CCOC(=O)C(NC(C)=O)CCCN(O)C(=O)/C=C(\C)CCOC(=O)C(NC(C)=O)CCCN(O)C(=O)/C=C(\C)CCOC1=O (configuration not stated)	86*	-2	·	·	-1	24
O=C(CN1C(=O)C(c2ccccc2)Oc2cccnc21)NCc1ccccc1F (configuration not stated)	-5	54*	-9	-3	0	22
COc1ccc(/C=C2/N=C(SC)NC2=O)cc1OC	45	-3	2	0	-3	41
CCOC(=O)c1c(N)sc(N)c1C(=O)OCC	-23	-3	-8	4	-3	-3
C=CCSc1nnc(-c2cc(Br)ccc2N)c(=O)[nH]1	5	-4	8	19	-3	90*
CC(C)c1[nH]nc2c1C(c1cccc(C(F)(F)F)c1)N(Cc1ccccc1)C2=O (configuration not stated)	·	·	-15	3	·	·
Cc1cc(Nc2cccc(F)c2)cc(=O)n1-c1cccc(F)c1	·	·	-1	-1	·	·
COc1ccc(NC(=O)c2cn(-c3ccccc3)nc2-c2cc3ccccc3o2)cc1	15	-1	29*	10	-7	41
COC(=O)c1cc2c(c3c4ccccc4n(S(=O)(=O)c4ccc(OC)cc4)c13)C(=O)N(Cc1ccccc1OC)C2	·	·	12	23	·	·
COC(=O)C1=C(C)N(Cc2ccc(C(F)(F)F)cc2)C(=NCc2ccc(OC)cc2)NC1c1ccccc1 (configuration not stated)	·	·	6	3	·	·
O=C(CS(=O)(=O)c1ccccc1)Nc1ncc([N+](=O)[O-])s1	0	-2	1	20	-3	28
COc1ccccc1N1CCN(C(=O)c2ccc3c(=O)n(Cc4ccco4)c(=S)[nH]c3c2)CC1	3	-4	3	-9	-5	82*
CCCCCC(=O)Nc1nc(C)c(-c2csc(Nc3cc(OC)ccc3OC)n2)s1	-2	-2	8	19	-1	50
C#CCNC(=O)C[C@H]1C[C@@]2(C(=O)OC)C(=C[C@H](C(C)(C)C)O[C@@H]2C)N(CCc2ccc(OC)c(OC)c2)C1=O	·	·	-6	3	·	·
CCC(c1nnnn1-c1ccc2c(c1)OCCO2)N1CCN(c2cc(C)ccc2C)CC1 (configuration not stated)	·	·	-8	10	·	·
CCCCC#Cc1ccccc1COC[B-](F)(F)F	·	·	5	1	·	·
CC(C)c1cccc(-c2csc(C(C)(O)c3ccncc3)n2)c1 (configuration not stated)	·	·	1	-5	·	·
COc1ccc(C(=O)CSc2nnc(CCc3ccccc3)n2-c2ccccc2)cc1	8	-3	6	-5	-5	79*
Cc1cccc(NC2=C/C(=N/S(=O)(=O)c3cccs3)c3ccccc3C2=O)c1	·	-1	33*	12	1	-23
Cc1ccc(C(=O)NC(=S)NNC(=O)CC#N)cc1	109*	-3	-2	-7	-4	46
